Data published in ChEMBL document CHEMBL4011607 (J Med Chem, 2017).

How the values were obtained:
[1] = Intrinsic clearance in rat liver microsomes at 1 uM after 40 mins by LC-MS/MS assay; assay type: ADME, microsome; details: read-out: CLH
Canis familiaris [2] = assay: Unbound clearance in dog at […], iv; assay type: ADME, organism-based, Canis lupus familiaris; details: in vivo; further: dose 0.25 mg/kg
[3] = (§1) Volume of distribution at steady state in rat at 0.5 mg/kg, iv; assay type: ADME, organism-based; details: in vivo, read-out: Vdss
Procedure, shortened: (§2)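 Rats received 0.5 mg/kg iv as a solution in DMSO. Clearance, half-life and Vdss are taken from the plasma profile. Unbound clearance is total clearance divided by plasma fraction unbound.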

[4] = Oral bioavailability in rat at 10 mg/kg; assay type: ADME, organism-based; details: in vivo
Procedure, shortened: (§3)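 Single oral dose in solution in 1% Tween 80/2.0% HPMC, 97% water, pH 10 with KOH; rat 10 mg/kg, dog 2 mg/kg. Plasma profile gives AUC, tmax and %F.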

[5] = (§4) Oral bioavailability in dog at 2 mg/kg; assay type: ADME, organism-based, Canis lupus familiaris; details: in vivo; procedure, shortened: as §3
[6] = (§5) Clearance in rat at 0.5 mg/kg, iv; assay type: ADME, organism-based; details: in vivo; procedure, shortened: as §2
[7] = (§6) Clearance in dog at […], iv; assay type: ADME, organism-based, Canis lupus familiaris; details: in vivo; further: dose 0.25 mg/kg
[8] = (§7) Half life in dog at […], iv; assay type: ADME, organism-based, Canis lupus familiaris; details: in vivo; further: dose 0.25 mg/kg
[9] = (§8) Volume of distribution at steady state in dog at […], iv; assay type: ADME, organism-based, Canis lupus familiaris; details: in vivo, read-out: Vdss; further: dose 0.25 mg/kg
[10] = Intrinsic clearance in human liver microsomes at 1 uM after 40 mins by LC-MS/MS assay; assay type: ADME, microsome; details: read-out: CLH
[11] = (§9) Half life in rat at 0.5 mg/kg, iv; assay type: ADME, organism-based; details: in vivo; procedure, shortened: as §2
Rattus norvegicus [12] = assay: Unbound clearance in rat at 0.5 mg/kg, iv; assay type: ADME, organism-based; details: in vivo; procedure, shortened: as §2
[13] = Intrinsic clearance in dog liver microsomes at 1 uM after 40 mins by LC-MS/MS assay; assay type: ADME, Canis lupus familiaris, microsome; details: read-out: CLH
[14] = Chemical stability of compound in 1N NaOH assessed as amide bond hydrolysis at room temperature; assay type: physicochemical
Canis familiaris [15] = assay: as §4; assay type: ADME, organism-based, Canis lupus familiaris; details: in vivo; procedure, shortened: as §3
Rattus norvegicus [16] = assay: Drug metabolism in iv dosed rat assessed as racemization after 1 hr; assay type: ADME, organism-based; details: in vivo
Procedure, shortened: (§10)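 A related atropisomeric analogue was dosed to preclinical species and checked in vivo for interconversion to the other atropisomer. Monkey iv, 1 h; rat iv, 1 h; dog po, 24 h; mouse po, 12 h.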

Mus musculus = assay: Drug metabolism in po dosed mouse assessed as racemization after 12 hrs; assay type: ADME, organism-based; details: in vivo; procedure, shortened: as §10
Rhesus monkey = assay: Drug metabolism in iv dosed monkey assessed as racemization after 1 hr; assay type: ADME, organism-based, Macaca mulatta; details: in vivo; procedure, shortened: as §10
Canis familiaris [17] = assay: Drug metabolism in po dosed dog assessed as racemization after 24 hrs; assay type: ADME, organism-based, Canis lupus familiaris; details: in vivo; procedure, shortened: as §10
Plasma = assay: Plasma concentration in po dosed capsaicin-induced nociception pain C57BL/6 mouse model administered 4 hrs prior to capsaicin challenge; assay type: ADME, organism-based; details: in vivo
[18] = Chemical stability of compound in toluene assessed as racemization at above 100 degC; assay type: physicochemical
Procedure, shortened: (§11)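 Racemization kinetics of the atropisomer were examined in neutral media (toluene, water) and basic media (NaOH) with heating above 100 °C.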

[19] = AUC in dog at 2 mg/kg, po; assay type: ADME, organism-based, Canis lupus familiaris; details: in vivo; procedure, shortened: as §3
Rattus norvegicus [20] = assay: as §1; assay type: ADME, organism-based; details: in vivo; procedure, shortened: as §2
Rattus norvegicus [21] = assay: as §5; assay type: ADME, organism-based; details: in vivo; procedure, shortened: as §2
Canis familiaris [22] = assay: as §6; assay type: ADME, organism-based, Canis lupus familiaris; details: in vivo
Canis familiaris [23] = assay: as §7; assay type: ADME, organism-based, Canis lupus familiaris; details: in vivo
[24] = Chemical stability of compound assessed as racemization in presence of HCL at 100 degC after 1 hr; assay type: physicochemical; details: buffer
Procedure, shortened: (§12)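 Racemization of the atropisomer was followed in 10% HCl under two conditions: 37 °C for 24 h and 100 °C for 1 h.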

[25] = Tmax in dog at 2 mg/kg, po; assay type: ADME, organism-based, Canis lupus familiaris; details: in vivo; procedure, shortened: as §3
Canis familiaris [26] = assay: as §8; assay type: ADME, organism-based, Canis lupus familiaris; details: in vivo
Rattus norvegicus [27] = assay: as §9; assay type: ADME, organism-based; details: in vivo; procedure, shortened: as §2
[28] = Chemical stability of compound in water assessed as racemization at above 100 degC; assay type: physicochemical; details: buffer; procedure, shortened: as §11
[29] = Chemical stability of compound in NaOH assessed as racemization at above 100 degC; assay type: physicochemical; procedure, shortened: as §11
[30] = AUC in rat at 10 mg/kg, po; assay type: ADME, organism-based; details: in vivo; procedure, shortened: as §3
[31] = Chemical stability of compound assessed as racemization in presence of HCL at 37 degC after 24 hrs; assay type: physicochemical; details: buffer; procedure, shortened: as §12
[32] = Tmax in rat at 10 mg/kg, po; assay type: ADME, organism-based; details: in vivo; procedure, shortened: as §3

Compound | microsomal CLint at 1 µM [1] | CL free (Canis familiaris [2]) | Vd [3] | bioavailability [4] | bioavailability [5] | clearance [6] | clearance [7] | half-life [8] | Vd [9] | microsomal CLint at 1 µM [10] | half-life [11] | CL free (Rattus norvegicus [12]) | microsomal CLint at 1 µM [13] | other results
COc1cc(-c2cccc(OC(F)F)c2)c(F)cc1-n1c(=O)ccc2cc(S(=O)(=O)Nc3ccon3)ccc21 | < 5 µL/min/mg | 43.3 mL/min/kg | 2.2 L/kg | 30% | 54% | 15.2 mL/min/kg | 0.3 mL/min/kg | 11 h | 0.22 L/kg | < 5 µL/min/mg | 1.8 h | 3780 mL/min/kg | < 5 µL/min/mg | –
COc1cc(C(F)(F)F)ccc1N1C(=O)COc2cc(S(=O)(=O)Nc3nccs3)ccc21 | – | – | – | – | – | – | – | – | – | – | – | – | – | Stability [14]: Unstable
COc1cc(-c2cccc(F)c2)c(Cl)cc1-n1c(=O)ccc2cc(S(=O)(=O)Nc3ccon3)cnc21 | – | – | – | – | – | – | – | – | – | – | – | – | – | Stability: Unstable
COc1cc(-c2cc(OC)c(-n3c(=O)ccc4cc(S(=O)(=O)Nc5ncccn5)ccc43)cc2F)ccc1Cl | 12 µL/min/mg | 96.7 mL/min/kg | 1.3 L/kg | 55% | – | 8.33 mL/min/kg | 0.583 mL/min/kg | 12 h | 0.47 L/kg | < 5 µL/min/mg | 2.4 h | 1670 mL/min/kg | < 5 µL/min/mg | F (Canis familiaris [15]): 157%
COc1cc(-c2ccc(F)c(C)c2)c(F)cc1-n1c(=O)ccc2cc(S(=O)(=O)Nc3ccon3)ccc21 | 16 µL/min/mg | 56.7 mL/min/kg | 1.5 L/kg | 67% | 116% | 10.2 mL/min/kg | 0.283 mL/min/kg | 14 h | 0.32 L/kg | 5 µL/min/mg | 1.9 h | 1680 mL/min/kg | < 5 µL/min/mg | Drug metabolism (Rattus norvegicus [16]): Metabolite_Notdetected; Stability: Unstable; Drug metabolism (Mus musculus): Metabolite_Notdetected; Drug metabolism (Rhesus monkey): Metabolite_Notdetected; Drug metabolism (Canis familiaris [17]): Metabolite_Notdetected
COc1cc(-c2cccc(C(F)(F)F)c2)ccc1-n1c(=O)ccc2cc(S(=O)(=O)Nc3ncccn3)ccc21 | 12 µL/min/mg | 12.8 mL/min/kg | 2.5 L/kg | 83% | 79% | 7 mL/min/kg | 0.167 mL/min/kg | 34 h | 0.47 L/kg | 5 µL/min/mg | 4.6 h | 883 mL/min/kg | < 5 µL/min/mg | Drug uptake (Plasma): Dose-dependent effect
COc1cc(C(F)(F)F)ccc1N1CCOc2cc(S(=O)(=O)Nc3nccs3)ccc21 | – | – | – | – | – | 4 mL/min/kg | – | – | – | – | – | 667 mL/min/kg | – | –
COc1cc(-c2cccc(F)c2)c(F)cc1-n1c(=O)ccc2cc(S(=O)(=O)Nc3ccon3)ccc21 (atropisomer P) | – | 33 mL/min/kg | – | 66% | 62% | – | – | – | – | – | – | 917 mL/min/kg | – | Stability [18]: Unstable; AUC [19]: 600 µM·h; Vdss (Rattus norvegicus [20]): 1.8 L/kg; CL (Rattus norvegicus [21]): 3.17 mL/min/kg; CL (Canis familiaris [22]): 0.075 mL/min/kg; t1/2 (Canis familiaris [23]): 4 h; Stability [24]: Stable; Tmax [25]: 4 h; Vdss (Canis familiaris [26]): 0.14 L/kg; t1/2 (Rattus norvegicus [27]): 2.6 h; Stability [28]: Unstable; Stability [29]: Unstable; AUC [30]: 65 µM·h; Stability [31]: Stable; Tmax [32]: 2.7 h
